# Tests used:
# [1] = test system: NCI-H23 cells; assay: Calcein-AM viability assay, NCI-H23; type: cell-based, human; settings: MMS 400 μM, 48 h; knockdown of RAD51C, ALKBH3, or both
# Outline: (§1)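 NCI-H23 cells grown in DMEM with 10% FBS at 37°C and 5% CO₂. Stable shRNA knockdown made by electroporation and 1 μg/ml puromycin selection for 30 days; the control shRNA targets luciferase. After MMS, cells were stained 30 min at 37°C with 2 μM Calcein AM in PBS and imaged by inverted fluorescence microscope. Percent MMS-induced cytotoxicity was plotted.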
# [2] = test system: PC3 cells; assay: Immunofluorescence of 3meC, PC3; type: cell-based, human; settings: 48 h
# Outline: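 Stable RAD51C and/or ALKBH3 shRNA-knockdown PC3 cells were grown on chamber slides with MMS, then fixed in 4% formaldehyde (15 min, RT). DNA was denatured in 1.5 M HCl for 30 min and neutralised with sodium borate pH 8.5. Cells were permeabilised (0.1% Triton X-100), blocked (1% BSA), stained with anti-3meC overnight at 4°C, then Alexa-594 secondary, with DAPI counterstain. Signal was quantified as mean ± SE of three independent assays by Student's t-test.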
# [3] = test system: PC-3 cells; assay: Cell survival assay; type: cell-based, human; settings: MTT, MMS 50–400 μM, 48 h
# Outline: (§2)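 Stable shRNA-knockdown cells (luciferase shRNA as control) seeded at 5000 per well in triplicate. MMS (0, 50, 100, 200, 300, 400 μM) was given continuously for 48 h. Medium was then replaced with 0.5 mg/ml MTT for 4 h at 37°C in the dark, formazan solubilised and A570 read. Percent viability given as mean ± SD from four experiments.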
# [4] = test system: PC-3 cells; assay: Calcein-AM viability assay, PC-3; type: cell-based, human; settings: MMS 400 μM, 48 h; knockdown of RAD51C, ALKBH3, or both
# Outline: as §1, with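 “PC-3” for “NCI-H23”, “Ham's F-12 GlutaMAX” for “DMEM”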
# [5] = test system: NCI-H23 cells; assay: Cell survival assay; type: cell-based, human; settings: MTT, MMS 50–400 μM, 48 h
# Outline: as §2
# [6] = test system: MEFs, CHO and DT40 cell lines lacking RAD51C; cancer cells lacking ALKBH3; settings: cited from earlier work
# [7] = test system: GST-ALKBH3; assay: GST pull-down of His-RAD51C constructs; type: binding, human; settings: 150 μg GST-ALKBH3, ∼100 μg His-protein, room temperature, 2 h; MNase
# Outline: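 His-RAD51C, full-length or Δ42–52, was expressed in E. coli BL21-CodonPlus(DE3)-RIL (1 mM IPTG, 16°C, 18 h) and purified on Ni-NTA. It was incubated with GST-ALKBH3 bound to glutathione beads in 25 mM Tris pH 7.5, 1 mM CaCl₂ and 500 mM NaCl, with 10 U micrococcal nuclease. In competition runs, RAD51C 42–52 or 33–41 peptide was added at 50, 250 or 500 μM. Bound protein was detected by SDS-PAGE and anti-6xHis western blot.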
# [8] = target: T1, ALKBH3 (Homo sapiens, UniProt Q96Q83); assay: Demethylation assay by dot-blot analysis, 3′-tailed DNA; type: biochemical; settings: ALKBH3 0.4 μM, RAD51C or RAD51CΔ42–52 8 μM, 3′-tailed DNA 8 μM, anti-3meC antibody
# T1 sequence (Q96Q83 1-286): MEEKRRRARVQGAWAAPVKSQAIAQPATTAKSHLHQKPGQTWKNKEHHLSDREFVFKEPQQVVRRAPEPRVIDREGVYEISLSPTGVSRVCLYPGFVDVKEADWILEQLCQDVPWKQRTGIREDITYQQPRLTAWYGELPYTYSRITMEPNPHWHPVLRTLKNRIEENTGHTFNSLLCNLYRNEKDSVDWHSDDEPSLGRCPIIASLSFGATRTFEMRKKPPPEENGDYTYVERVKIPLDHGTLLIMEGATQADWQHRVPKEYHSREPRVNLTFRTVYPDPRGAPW
# [9] = target: T1, ALKBH3; assay: Co-immunoprecipitation; type: binding; settings: for co-immunoprecipitation of endogenous ALKBH3: NCI-H23 and PC-3, Flag-HA-RAD51C constructs
# [10] = test system: mutant ALKBH3 (H191A, D193A and H257A); assay: Demethylation assay with mutant ALKBH3; type: biochemical, human; settings: mutant ALKBH3 0.2 μM, RAD51C 4.0 μM
# [11] = test system: RAD51; assay: Yeast two-hybrid with RAD51; type: binding, human; settings: pGBKT7-RAD51C or pGBKT7-RAD51CΔ42-52
# [12] = target: T1, ALKBH3; assay: Yeast two-hybrid with ALKBH3; type: binding; settings: strain pJ69-4A; growth on dropout plates and lacZ reporter
# Outline: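 Full-length ALKBH2 or ALKBH3 fused to Gal4 binding domain (pGBKT7) was co-transformed with Gal4 activation domain (pACT2) fusions of RAD51, RAD51B, RAD51C, RAD51D, XRCC2 or XRCC3, or empty vectors. Transformants were selected on SD -Leu -Trp plates at 30°C for 2–3 days, then spotted on -His (triple) or -His -Ade (quadruple) dropout plates. lacZ was scored qualitatively by X-gal filter assay.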
# [13] = test system: XRCC3; assay: Yeast two-hybrid with XRCC3; type: binding, human; settings: pGBKT7-RAD51C or pGBKT7-RAD51CΔ42-52
# [14] = target: T1, ALKBH3; assay: Demethylation assay by direct detection of formaldehyde; type: biochemical
# [15] = test system: RAD51B; assay: Yeast two-hybrid with RAD51B; type: binding, human; settings: pGBKT7-RAD51C or pGBKT7-RAD51CΔ42-52
# [16] = target: T1, ALKBH3; assay: Steady-state; type: biochemical
# [17] = test system: RAD51D; assay: Yeast two-hybrid with RAD51D; type: binding, human; settings: pGBKT7-RAD51C or pGBKT7-RAD51CΔ42-52
# [18] = test system: NCI-H23 cells; assay: Immunofluorescence of 3meC, NCI-H23; type: cell-based, human; settings: stable RAD51C knockdown NCI-H23, MMS 400 μM, 48 h; at least 50 cells counted
# Outline: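 RNAi-resistant Flag-HA-RAD51C, wild-type or Δ42–52, was electroporated into stable RAD51C-knockdown cells 24 h before MMS. Cells were fixed in formaldehyde, denatured in HCl, then co-stained for anti-HA (recombinant protein) and anti-3meC, with DAPI. Images were taken by fluorescence microscopy and signals quantified.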
# [19] = combined RAD51C and ALKBH3 knockdown
# [20] = stable RAD51C and ALKBH3 knockdown
# [21] = HEK-293T, Flag-HA-RAD51C constructs and Myc-ALKBH3 co-expressed, anti-Flag
# [22] = 3′-tailed DNA 0.6–9.6 μM, ALKBH3 0.2 μM, RAD51C or RAD51CΔ42–52 4 μM, FDH-coupled
molecule,measurement,setting,value
"COS(C)(=O)=O [MMS, methyl methanesulphonate]",MMS sensitivity (Calcein-AM),[1],MMS sensitive
same,3meC accumulation in nucleus,"[2]; MMS 400 μM, ALKBH3 knockdown",a number of cells showed 3meC accumulation in the nucleus
same,"3meC level, effect less than ALKBH3 knockdown","[2]; MMS 400 μM, RAD51C knockdown",~50%
same,3meC accumulation in nucleus,"[2]; MMS 400 μM, combined RAD51C and ALKBH3 knockdown",3meC accumulation in the nucleus in a manner epistatic with ALKBH3 knockdown
same,3meC signal in nucleus,"[2]; MMS 400 μM, control shRNA",no visible signal for 3meC were detected in the nucleus
same,"cell survival, combined knockdown",[3]; [19],severe cell survival defect
same,cell proliferation,[3]; [20],significantly affected
same,MMS sensitivity (Calcein-AM),[4],MMS sensitive
same,"cell survival, combined knockdown",[5]; [19],severe cell survival defect
same,cell proliferation,[5]; [20],significantly affected
same,MMS sensitivity,[6],MMS sensitivity
"RAD51C: human RAD51 paralogue, recombinant or expressed (tag-less, His-tag or Flag-HA)",pull-down by GST-ALKBH3,[7],could be pulled down by GST-ALKBH3
same,effect on 3meC level,[8],reduction in the levels of 3meC in 3′-tailed DNA was higher compared to the ALKBH3 alone
same,co-immunoprecipitation of ALKBH3,[9]; [21],ALKBH3 was immunoprecipitated with RAD51C
same,co-immunoprecipitation of endogenous ALKBH3,[9]; anti-Flag,immunoprecipitated endogenous ALKBH3 in both the cell lines
same,co-immunoprecipitation of ALKBH3,"[9]; PC-3, endogenous proteins, anti-RAD51C antibody",ALKBH3 could indeed be immunoprecipitated with RAD51C
same,effect on mutant ALKBH3 activity,[10],indistinguishable from the mutant ALKBH3 alone
same,yeast two-hybrid interaction with RAD51,[11],weak interaction
same,yeast two-hybrid interaction with ALKBH3,[12],robust interaction
same,yeast two-hybrid interaction with XRCC3,[13],interacted strongly
same,effect of ATP exclusion or ATP-γ-S on RAD51C stimulation,"[14]; ALKBH3 0.2 μM, RAD51C 4.0 μM",did not affect the results
same,"formaldehyde release, RAD51C only",[14]; RAD51C without ALKBH3,did not result in any formaldehyde release
same,yeast two-hybrid interaction with RAD51B,[15],interacted strongly
same,Km,[16]; [22],1.7 µM
same,kcat/KM,[16]; [22],2.6 min^-1μM^-1
same,Vmax,"[16]; 3′-tailed DNA, RAD51C 4 μM with ALKBH3 0.2 μM",increased the Vmax for ALKBH3 reaction
same,yeast two-hybrid interaction with RAD51D,[17],weak interaction
"RAD51CΔ42–52 (protein, left off: Gal4 activation domain, end not stated, kept) MRGKTFRFEMQRDLVSFPLSPAVRVKLVSAGFQTAEELLEVSKAEALETLQIIRRECLTNKPRYAGTSESHKKCTALELLEQEHTQGFIITFCSALDDILGGGVPLMKTTEICGAPGVGKTQLCMQLAVDVQIPECFGGVAGEAVFIDTEGSFMVDRVVDLATACIQHLQLIAEKHKGEEHRKALEDFTLDNILSHIYYFRCRDYTELLAQVYLLPDFLSEHSKVRLVIVDGIAFPFRHDLDDLSLRTRLLNGLAQQMISLANNHRLAVILTNQMTTKIDRNQALLVPALGESWGHAATIRLIFHWDRKQRLATLYKSPSQKECTVLFQIKPQGFRDTVVTSACSLQTEGSLSTRKRSRDPEEEL",pull-down by GST-ALKBH3,[7],could not be pulled down by GST-ALKBH3
same,effect on 3meC level,[8],could not result in any significant reduction in the levels of 3meC compared to ALKBH3 alone
same,co-immunoprecipitation of ALKBH3,[9]; [21],not with RAD51CΔ42–52
same,co-immunoprecipitation of endogenous ALKBH3,[9]; anti-Flag,significantly reduced amount of endogenous ALKBH3 was immunoprecipitated
same,3meC signal increase after mutant expression,[18],at least 50%
same,yeast two-hybrid interaction with RAD51,[11],weak interaction
same,yeast two-hybrid interaction with ALKBH3,[12],completely abolished
same,yeast two-hybrid interaction with XRCC3,[13],interacted strongly
same,3meC signal increase after mutant expression,"[2]; stable RAD51C knockdown PC3, MMS 400 μM, at least 50 cells counted",at least 50%
same,yeast two-hybrid interaction with RAD51B,[15],interacted strongly
same,kcat/KM,[16]; [22],1.42 min^-1μM^-1
same,yeast two-hybrid interaction with RAD51D,[17],weak interaction
